According to ChEMBL document CHEMBL1156226, “Synthesis and structure-activity relationship studies of peptidomimetic PKB/Akt inhibitors: the significance of backbone interactions” (Bioorg Med Chem, 2010):
Square brackets hold non-standard residues; d marks the D form. Peptide text beside a SMILES is read from it. Gly(N-4-hydroxybenzyl) = O=C(O)CNCc1ccc(O)cc1; Gly(N-(CH2)3-guanidino) = N=C(N)NCCCNCC(=O)O; hLeu = CC(C)CC[C@H](N)C(=O)O; NMeNva = CCC[C@H](NC)C(=O)O; Nva = CCC[C@H](N)C(=O)O; Dap = NC[C@H](N)C(=O)O; NPrGly = CCCNCC(=O)O

Biological target: RAC-alpha serine/threonine-protein kinase (Homo sapiens, UniProt P31749)
Sequence (P31749 whole entry): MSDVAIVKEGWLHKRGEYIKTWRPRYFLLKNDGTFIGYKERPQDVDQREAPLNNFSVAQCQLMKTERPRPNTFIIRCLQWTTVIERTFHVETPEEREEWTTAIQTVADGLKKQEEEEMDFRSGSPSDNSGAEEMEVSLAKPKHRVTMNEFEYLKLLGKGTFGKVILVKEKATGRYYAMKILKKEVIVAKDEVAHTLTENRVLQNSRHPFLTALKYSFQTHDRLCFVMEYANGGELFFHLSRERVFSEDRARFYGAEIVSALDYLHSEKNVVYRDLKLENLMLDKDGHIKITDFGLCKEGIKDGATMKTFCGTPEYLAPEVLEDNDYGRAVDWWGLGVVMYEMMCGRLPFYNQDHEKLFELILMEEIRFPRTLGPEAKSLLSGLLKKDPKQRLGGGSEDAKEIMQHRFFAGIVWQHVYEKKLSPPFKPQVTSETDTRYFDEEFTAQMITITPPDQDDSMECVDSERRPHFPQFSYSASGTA
Assay: Inhibition of PKB at 100 uM by radioactive kinase assay relative to control
Procedure, shortened: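 PKB/Akt enzyme HisAPHPKBEEEFlag, partly purified in one step on Ni-NTA agarose. The radioactive kinase reaction contains 50 mM Hepes pH 7.4, 0.1 mM EGTA, 0.1% 2-mercaptoethanol, 10 mM magnesium acetate, 3 uM RPRTSSF peptide substrate, 10 uM [γ32P]ATP and 0.005 units enzyme. Inhibition is given as percent reduction of activity against a no-inhibitor control. IC50 values, with 95% confidence ranges, come from curve fitting.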

| Structure (SMILES) | inhibition [%] |
| --- | --- |
| CCCN(CC(=O)N[C@@H](Cc1ccc(O)cc1)C(=O)N[C@@H](CN)C(=O)N[C@@H](CCC(C)C)C(N)=O)C(=O)[C@H](CCCNC(=N)N)NC(=O)[C@@H]1CCCN1C(=O)[C@H](CCCNC(=N)N)NC(C)=O (Ac-RPR[NPrGly]Y[Dap][hLeu]-NH2) | 0 |
| CCC[C@H](NC(=O)[C@H](CCCNC(=N)N)NC(=O)[C@@H]1CCCN1C(=O)[C@H](CCCNC(=N)N)NC(C)=O)C(=O)N(CC(=O)N[C@@H](CN)C(=O)N[C@@H](CCC(C)C)C(N)=O)Cc1ccc(O)cc1 (Ac-RPR[Nva][Gly(N-4-hydroxybenzyl)][Dap][hLeu]-NH2) | 49 |
| CCC[C@H](NC(=O)[C@H](CCCNC(=N)N)NC(=O)[C@@H]1CCCN1C(=O)[C@H](CCCNC(=N)N)NC(C)=O)C(=O)N(CC(=O)N[C@@H](CN)C(=O)N[C@@H](CCC(C)C)C(=O)O)Cc1ccc(O)cc1 (Ac-RPR[Nva][Gly(N-4-hydroxybenzyl)][Dap][hLeu]-OH) | 28 |
| CCCN(CC(=O)N[C@@H](Cc1ccc(O)cc1)C(=O)N[C@@H](CN)C(=O)N[C@@H](CCC(C)C)C(N)=O)C(=O)[C@H](CCCNC(=N)N)NC(=O)[C@@H]1CCCN1C(=O)[C@@H](N)CCCNC(=N)N (H-RPR[NPrGly]Y[Dap][hLeu]-NH2) | 16 |
| CCC[C@H](NC(=O)CN(CCCNC(=N)N)C(=O)[C@@H]1CCCN1C(=O)[C@@H](N)CCCNC(=N)N)C(=O)N[C@@H](Cc1ccc(O)cc1)C(=O)N[C@@H](CN)C(=O)N[C@@H](CCC(C)C)C(N)=O (H-RP[Gly(N-(CH2)3-guanidino)][Nva]Y[Dap][hLeu]-NH2) | 30 |
| CCC[C@H](NC(=O)[C@H](CCCNC(=N)N)NC(=O)[C@@H]1CCCN1C(=O)[C@@H](N)CCCNC(=N)N)C(=O)N[C@@H](Cc1ccc(O)cc1)C(=O)N[C@@H](CN)C(=O)N(CC(N)=O)CC(C)CC (stereo partly specified) (HELM PEPTIDE1{R.P.R.[Nva].Y.[NC[C@H](N[*:1])C(=O)[*:2]].[CCC(C)CN(CC(=O)[*:2])[*:1]].[am]}$$$$V2.0) | 39 |
| CCC[C@H](NC(=O)[C@H](CCCNC(=N)N)N(C)C(=O)[C@@H]1CCCN1C(=O)[C@@H](N)CCCNC(=N)N)C(=O)N[C@@H](Cc1ccc(O)cc1)C(=O)N[C@@H](CN)C(=O)N[C@@H](CCC(C)C)C(=O)O (HELM PEPTIDE1{R.P.[meR].[Nva].Y.[NC[C@H](N[*:1])C(=O)[*:2]].[CC(C)CC[C@H](N[*:1])C(=O)O]}$$$$V2.0) | 42 |

Next, values leading:

| inhibition [%] | Structure (SMILES) |
| --- | --- |
| 62 | CCC[C@@H](C(=O)N[C@@H](Cc1ccc(O)cc1)C(=O)N[C@@H](CN)C(=O)N[C@@H](CCC(C)C)C(N)=O)N(C)C(=O)[C@H](CCCNC(=N)N)NC(=O)[C@@H]1CCCN1C(=O)[C@@H](N)CCCNC(=N)N (H-RPR[NMeNva]Y[Dap][hLeu]-NH2) |
| 0 | CCC[C@H](NC(=O)[C@H](CCCNC(=N)N)NC(=O)[C@@H]1CCCN1C(=O)[C@@H](N)CCCNC(=N)N)C(=O)N[C@@H](Cc1ccc(O)cc1)C(=O)N(C)[C@@H](CN)C(=O)N[C@@H](CCC(C)C)C(=O)O (HELM PEPTIDE1{R.P.R.[Nva].Y.[CN([C@@H](CN)C(=O)[*:2])[*:1]].[CC(C)CC[C@H](N[*:1])C(=O)O]}$$$$V2.0) |
| 75 | CCC[C@H](NC(=O)[C@H](CCCNC(=N)N)NC(=O)[C@@H]1CCCN1C(=O)[C@@H](N)CCCNC(=N)N)C(=O)N[C@@H](Cc1ccc(O)cc1)C(=O)N(C)[C@@H](CN)C(=O)N[C@@H](CCC(C)C)C(N)=O (HELM PEPTIDE1{R.P.R.[Nva].Y.[CN([C@@H](CN)C(=O)[*:2])[*:1]].[CC(C)CC[C@H](N[*:1])C(=O)[*:2]].[am]}$$$$V2.0) |
| 1 | CCC[C@H](NC(=O)[C@H](CCCNC(=N)N)NC(=O)[C@@H]1CCCN1C(=O)[C@H](CCCNC(=N)N)NC(C)=O)C(=O)N[C@@H](Cc1ccc(O)cc1)C(=O)N(C)[C@@H](CN)C(=O)N[C@@H](CCC(C)C)C(=O)O (HELM PEPTIDE1{[ac].R.P.R.[Nva].Y.[CN([C@@H](CN)C(=O)[*:2])[*:1]].[CC(C)CC[C@H](N[*:1])C(=O)O]}$$$$V2.0) |
